Test system: Salmonella typhimurium
Assay: Mutagenicity in Salmonella typhimurium strain TA92 assessed as number of bacterial revertants after 2 days by Ames test in presence of rat liver S9 fraction
Format: toxicity, organism-based
Conditions: salmonella enterica subsp. enterica serovar typhimurium, s9, 48 h
In short: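 S. typhimurium TA92 (hisG46, pKM101) grown 12-16 h at 37 °C in nutrient broth (~10⁹ cells/mL). S-9 from livers of Aroclor 1254-induced female Sprague-Dawley rats (500 mg/kg ip, 5 days before sacrifice). Compound in Me₂SO, bacteria and S-9 mix preincubated 20 min at 30 °C, then plated in histidine/biotin top agar and incubated 2 days at 37 °C. Revertants were hand counted, with spontaneous control revertants subtracted. Triplicates were run. The end point was 30 revertants/10⁸ bacteria, interpolated to give log 1/C.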

Row | SMILES | log(1/C)
1 | Cc1ccc(/N=N/N(C)C)cc1 | 7
2 | CN(C)/N=N/c1ccc(Cl)cc1 | 6.48
3 | CN(C)/N=N/c1ccc(C#N)cc1 | 4.43
4 | CN(C)/N=N/c1ccc(-c2ccccc2)cc1 | 7.67
5 | CN(C)/N=N/c1ccc(S(N)(=O)=O)cc1 | 3.49
6 | CN(C)/N=N/c1ccccc1 | 5.32
7 | CN(C)/N=N/c1ccc(C(N)=O)cc1 | 4.04
8 | CN(/N=N/c1ccc(C(N)=O)cc1)C(C)(C)C | 3.83
9 | CC(=O)c1ccc(/N=N/N(C)C)cc1 | 4.47
10 | CN(C)/N=N/c1cccc(NC(N)=O)c1 | 4.19
11 | CN(C)/N=N/c1[nH]cnc1C(N)=O [DACARBAZINE] | 3
12 | Cc1cccc(/N=N/N(C)C)c1 | 6.44
13 | CC(=O)Nc1ccc(/N=N/N(C)C)cc1 | 5.83
14 | C=CCN(C)/N=N/c1ccc(C(N)=O)cc1 | 4.16
15 | CN(C)/N=N/c1ccc(NC(N)=O)cc1 | 5.59
16 | CN(C)/N=N/c1cccc(C(N)=O)c1 | 3.51
17 | CN(C)/N=N/c1cc(C#N)cc(C#N)c1 | 3.46
18 | COc1cc2c(c3oc(=O)c4c(c13)CCC4=O)[C@@H]1C=CO[C@@H]1O2 [AFLATOXIN] | 9.48
19 | CCCCN(C)/N=N/c1ccc(C(N)=O)cc1 | 5.41
20 | CN(C)/N=N/c1ccc(C(F)(F)F)cc1 | 5.99

Reference: ChEMBL document CHEMBL3227950, “Ames test of 1-(X-phenyl)-3,3-dialkyltriazenes. A quantitative structure-activity study” (J Med Chem, 1979)
